Results: ChEMBL document CHEMBL1806376, “Synthesis and biological properties of macrolactam analogs of the natural product macrolide (-)-A26771B” (2011)
Values after ≈ are worked out from the molar mass of the structure shown.

Experiments:
Type in all cases: functional
Escherichia coli = experiment: Antibacterial activity against Escherichia coli ATCC 25922 by broth microdilution method
In short: (§1)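 MIC values determined by broth microdilution following the CLSI method.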

Enterococcus faecalis = experiment: Antibacterial activity against Enterococcus faecalis ATCC 29212 by broth microdilution method; in short: as §1
Enterococcus faecium = experiment: Antibacterial activity against Enterococcus faecium 1 by broth microdilution method; in short: as §1
Haemophilus influenzae [1] = experiment: Antibacterial activity against Haemophilus influenzae ATCC 31517 by broth microdilution method; in short: as §1
Haemophilus influenzae [2] = experiment: Antibacterial activity against efflux knock-out Haemophilus influenzae LS2 by broth microdilution method; in short: as §1
Pseudomonas aeruginosa = experiment: Antibacterial activity against Pseudomonas aeruginosa ATCC 27853 by broth dilution method; in short: as §1
Staphylococcus aureus [3] = experiment: Antibacterial activity against Staphylococcus aureus ATCC 13709 by broth microdilution method; in short: as §1
Staphylococcus aureus [4] = experiment: Antibacterial activity against methicillin-resistant Staphylococcus aureus Sa2 by broth microdilution method
In short: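 Broth microdilution run according to the CLSI method.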

Staphylococcus aureus [5] = experiment: Antibacterial activity against Staphylococcus aureus ATCC 25923 by broth microdilution method; in short: as §1
Staphylococcus aureus [6] = experiment: Antibacterial activity against Staphylococcus aureus ATCC 25923 by broth microdilution method in presence of 10% human serum
In short: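 MIC determined by broth microdilution per the CLSI method, with 10% human serum added to the medium.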

Staphylococcus aureus [7] = experiment: Antibacterial activity against Staphylococcus aureus oxford by broth microdilution method; in short: as §1
Streptococcus pneumoniae [8] = experiment: Antibacterial activity against Streptococcus pneumoniae ATCC 49619 by broth microdilution method; in short: as §1
Streptococcus pneumoniae [9] = experiment: Antibacterial activity against Streptococcus pneumoniae Pen9 IV381-221 by broth microdilution method; in short: as §1
[10] = Enterococcus faecalis, ATCC 29212, read-out: MIC
[11] = Enterococcus faecium, 1, read-out: MIC
[12] = Haemophilus influenzae, ATCC 31517, read-out: MIC
[13] = Haemophilus influenzae, LS2, read-out: MIC
[14] = Staphylococcus aureus, ATCC 13709, read-out: MIC
[15] = Staphylococcus aureus, Sa2, read-out: MIC
[16] = Staphylococcus aureus, ATCC 25923, read-out: MIC
[17] = Staphylococcus aureus, oxford, read-out: MIC
[18] = Streptococcus pneumoniae, ATCC 49619, read-out: MIC
[19] = Streptococcus pneumoniae, Pen9 IV381-221, read-out: MIC

Compound	MIC (Escherichia coli) [µg/mL]	MIC (Enterococcus faecalis; [10]) [µg/mL]	MIC (Enterococcus faecium; [11]) [µg/mL]	MIC (Haemophilus influenzae [1]; [12]) [µg/mL]	MIC (Haemophilus influenzae [2]; [13]) [µg/mL]	MIC (Pseudomonas aeruginosa) [µg/mL]	MIC (Staphylococcus aureus [3]; [14]) [µg/mL]	MIC (Staphylococcus aureus [4]; [15]) [µg/mL]	MIC (Staphylococcus aureus [5]; [16]) [µg/mL]	MIC (Staphylococcus aureus [6]; [16]) [µg/mL]	MIC (Staphylococcus aureus [7]; [17]) [µg/mL]	MIC (Streptococcus pneumoniae [8]; [18]) [µg/mL]	MIC (Streptococcus pneumoniae [9]; [19]) [µg/mL]	also measured
C[C@@H]1CCCCCCCCC[C@H](OC(=O)CCC(=O)O)C(=O)/C=C/C(=O)O1	> 32	16 (≈ 41.8 µM)	4 (≈ 10.5 µM)	> 32	16 (≈ 41.8 µM)	> 32	2 (≈ 5.23 µM)	2 (≈ 5.23 µM)	4 (≈ 10.5 µM)	> 32	2 (≈ 5.23 µM)	16 (≈ 41.8 µM)	8 (≈ 20.9 µM)	–
C[C@@H]1CCCCCCCCC[C@H](OC(=O)CCC(=O)OC(C)(C)C)C(=O)/C=C/C(=O)O1	> 32	2 (≈ 4.56 µM)	–	> 32	8 (≈ 18.2 µM)	> 32	2 (≈ 4.56 µM)	0.5 (≈ 1.14 µM)	8 (≈ 18.2 µM)	> 32	2 (≈ 4.56 µM)	2 (≈ 4.56 µM)	1 (≈ 2.28 µM)	–
C[C@@H]1CCCCCCCCC[C@H](OC(=O)CCC(=O)OC(C)(C)C)C(=O)CC(N2CCN(C)CC2)C(=O)O1 (some centres not stated)	> 32	4 (≈ 7.42 µM)	4 (≈ 7.42 µM)	> 32	–	> 32	2 (≈ 3.71 µM)	2 (≈ 3.71 µM)	4 (≈ 7.42 µM)	> 32	2 (≈ 3.71 µM)	4 (≈ 7.42 µM)	2 (≈ 3.71 µM)	–
CC(=O)N(CCOc1ccccc1)C1CC(=O)[C@@H](OC(=O)CCC(=O)OC(C)(C)C)CCCCCCCCC[C@@H](C)OC1=O (some centres not stated)	> 32	> 32	> 32	> 32	> 32	> 32	> 32	> 32	> 32	> 32	> 32	> 32	> 32	–
C[C@@H]1CCCCCCCCC[C@H](OC(=O)CCC(=O)OC(C)(C)C)C(=O)c2[nH]ncc2C(=O)O1	> 64	> 64	> 64	> 64	8 (≈ 16.7 µM)	> 64	> 64	> 64	> 64	> 64	> 64	> 64	32 (≈ 66.9 µM)	–
C[C@@H]1CCCCCCCCC[C@H](O)C(=O)/C=C/C(=O)O1	> 32	2 (≈ 7.08 µM)	8 (≈ 28.3 µM)	16 (≈ 56.7 µM)	1 (≈ 3.54 µM)	> 32	1 (≈ 3.54 µM)	2 (≈ 7.08 µM)	2 (≈ 7.08 µM)	32	1 (≈ 3.54 µM)	2 (≈ 7.08 µM)	2 (≈ 7.08 µM)	–
CO[C@H]1CCCCCCCCC[C@@H](C)OC(=O)/C=C/C1=O	> 64	2 (≈ 6.75 µM)	2 (≈ 6.75 µM)	32 (≈ 108 µM)	4 (≈ 13.5 µM)	> 64	1 (≈ 3.37 µM)	0.5 (≈ 1.69 µM)	1 (≈ 3.37 µM)	16	1 (≈ 3.37 µM)	2 (≈ 6.75 µM)	2 (≈ 6.75 µM)	–
CC(=O)O[C@H]1CCCCCCCCC[C@@H](C)OC(=O)/C=C/C1=O	> 64	4 (≈ 12.3 µM)	2 (≈ 6.16 µM)	32 (≈ 98.6 µM)	4 (≈ 12.3 µM)	> 64	0.5 (≈ 1.54 µM)	0.5 (≈ 1.54 µM)	1 (≈ 3.08 µM)	16	1 (≈ 3.08 µM)	2 (≈ 6.16 µM)	4 (≈ 12.3 µM)	–
Cc1nc2c([nH]1)CCCCCCCCC[C@@H](C)OC(=O)/C=C/2	> 64	32 (≈ 105 µM)	16 (≈ 52.6 µM)	> 64	16 (≈ 52.6 µM)	> 64	32 (≈ 105 µM)	32 (≈ 105 µM)	32 (≈ 105 µM)	> 64	32 (≈ 105 µM)	16 (≈ 52.6 µM)	8 (≈ 26.3 µM)	–
CO[C@H]1CCCCCCCCC[C@@H](C)OC(=O)CCC1=O	> 64	> 64	> 64	> 64	64 (≈ 214 µM)	> 64	> 64	> 64	> 64	> 64	> 64	> 64	> 64	–
CO[C@H]1CCCCCCCCC[C@@H](C)OC(=O)/C(C)=C/C1=O	> 64	> 64	> 64	> 64	> 64	> 64	> 64	> 64	> 64	> 64	> 64	> 64	> 64	–
CO[C@H]1CCCCCCCCC[C@@H](C)OC(=O)C(Sc2ccccc2)CC1=O (some centres not stated)	> 64	> 64	> 64	> 64	2 (≈ 4.92 µM)	> 64	1 (≈ 2.46 µM)	2 (≈ 4.92 µM)	1 (≈ 2.46 µM)	16	1 (≈ 2.46 µM)	2 (≈ 4.92 µM)	1 (≈ 2.46 µM)	–
CO[C@H]1CCCCCCCCC[C@@H](C)OC(=O)C(S(=O)(=O)c2ccccc2)CC1=O (some centres not stated)	> 64	4 (≈ 9.12 µM)	4 (≈ 9.12 µM)	32 (≈ 73 µM)	2 (≈ 4.56 µM)	> 64	1 (≈ 2.28 µM)	2 (≈ 4.56 µM)	1 (≈ 2.28 µM)	32	1 (≈ 2.28 µM)	4 (≈ 9.12 µM)	2 (≈ 4.56 µM)	–
C[C@@H]1CCCCCCCCC[C@H](O)C(=O)CC(SCC(F)(F)F)C(=O)O1 (some centres not stated)	> 64	4 (≈ 10 µM)	4 (≈ 10 µM)	32 (≈ 80.3 µM)	2 (≈ 5.02 µM)	> 64	1 (≈ 2.51 µM)	1 (≈ 2.51 µM)	1 (≈ 2.51 µM)	32	1 (≈ 2.51 µM)	4 (≈ 10 µM)	4 (≈ 10 µM)	–
CO[C@H]1CCCCCCCCC[C@@H](C)OC(=O)C2CC2C1=O (mixture of isomers)	> 64	> 64	> 64	> 64	> 64	> 64	> 64	> 64	> 64	> 64	> 64	> 64	> 64	–
CO[C@H]1CCCCCCCCC[C@@H](C)OC(=O)C2OC2C1=O (single isomer, unassigned; diastereomer 1)	–	–	32 (≈ 102 µM)	> 64	> 64	> 64	32 (≈ 102 µM)	> 64	64 (≈ 205 µM)	> 64	64 (≈ 205 µM)	64 (≈ 205 µM)	64 (≈ 205 µM)	MIC (Enterococcus faecalis): 64 µg/mL (≈ 205 µM)
COC1CCCCCCCCC[C@@H](C)NC(=O)/C=C/C1=O (single isomer, unassigned; diastereomer 1)	> 64	–	–	2 (≈ 6.77 µM)	0.25 (≈ 0.846 µM)	> 64	1 (≈ 3.38 µM)	1 (≈ 3.38 µM)	1 (≈ 3.38 µM)	8	1 (≈ 3.38 µM)	2 (≈ 6.77 µM)	8 (≈ 27.1 µM)	MIC (Enterococcus faecalis): 2 µg/mL (≈ 6.77 µM); MIC (Enterococcus faecium): 0.5 µg/mL (≈ 1.69 µM)
COC1CCCCCCCCC[C@@H](C)NC(=O)/C=C/C1=O (single isomer, unassigned; diastereomer 2)	–	2 (≈ 6.77 µM)	0.5 (≈ 1.69 µM)	–	–	–	–	–	–	–	–	–	–	MIC (Haemophilus influenzae [1]): 2 µg/mL (≈ 6.77 µM); MIC (Haemophilus influenzae [2]): 0.25 µg/mL (≈ 0.846 µM); MIC (Staphylococcus aureus [3]): 0.5 µg/mL (≈ 1.69 µM); MIC (Staphylococcus aureus [4]): 0.5 µg/mL (≈ 1.69 µM); MIC (Staphylococcus aureus [5]): 1 µg/mL (≈ 3.38 µM); MIC (Staphylococcus aureus [6]): 8 µg/mL; MIC (Staphylococcus aureus [7]): 0.5 µg/mL (≈ 1.69 µM); MIC (Streptococcus pneumoniae [8]): 2 µg/mL (≈ 6.77 µM); MIC (Streptococcus pneumoniae [9]): 8 µg/mL (≈ 27.1 µM)
CO[C@H]1CCCCCCCCC[C@@H](C)OC(=O)C2OC2C1=O (stereo in doubt; 16b)	> 64	> 64	–	–	–	–	–	–	–	–	–	–	–	MIC (Enterococcus faecium): >64 µg/mL; MIC (Staphylococcus aureus [3]): >64 µg/mL; MIC (Staphylococcus aureus [5]): >64 µg/mL; MIC (Staphylococcus aureus [7]): >64 µg/mL; MIC (Streptococcus pneumoniae [8]): >64 µg/mL; MIC (Streptococcus pneumoniae [9]): >64 µg/mL
